According to ChEMBL document CHEMBL1135916, “Design, synthesis, and structure-activity relationship of pyridyl imidazolidinones: a novel class of potent and selective human enterovirus 71 inhibitors” (J Med Chem, 2002):
Several values for one entry are separate records, joined by “and”; a condition that tells them apart may be missing. Equal entries are not always repeated.

Key:
[1] = Selectivity index (RD/EV71) of the compound; type: functional
[2] = (§1) Cytotoxicity against human rhabdomyosarcoma (RD) cells; type: functional; conditions: Homo sapiens, RD
[3] = Cytotoxicity against human normal skin fibroblast (W138) cells; type: cell-based
How it was run: (§2)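 Test compound at various concentrations added to D551 (human normal skin fibroblast), WI38 (human normal lung fibroblast) or RD cells; incubated 96 h at 37 °C; cells harvested and viable cells counted by trypan blue staining. Triplicate, at least twice.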

[4] = Cytotoxicity against human normal skin fibroblast (D551) cells; type: cell-based; how it was run: as §2
[5] = Selectivity index (W138/EV71) of the compound; type: functional
[6] = Selectivity index (D551/EV71) of the compound; type: functional
[7] = tested on: Enterovirus A71; assay: Inhibition concentration against EV-71; type: functional, organism-based
[8] = as §1; type: functional; how it was run: as §2
[9] = tested on: Enterovirus; assay: Inhibition concentration against human rhinovirus 2; type: functional, organism-based
How it was run: (§3)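 Plaque reduction on Vero cell monolayers infected to give about 50-100 plaques per monolayer in virus control; test compound diluted into agar-medium overlay; 96 h at 35 °C, crystal violet staining, plaques counted. […] Triplicate well means, at least two experiments.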

[10] = tested on: Coxsackievirus; assay: Inhibition concentration against coxsackie virus A10; type: functional, organism-based; how it was run: as §3
[11] = tested on: Coxsackievirus; assay: Inhibition concentration against coxsackie virus B6; type: functional, organism-based; how it was run: as §3
[12] = tested on: Coxsackievirus; assay: Inhibition concentration against coxsackie virus B1; type: functional, organism-based; how it was run: as §3
[13] = tested on: Enterovirus; assay: Inhibition concentration against echovirus 29; type: functional, organism-based; how it was run: as §3
[14] = tested on: Coxsackievirus; assay: Inhibition concentration against coxsackie virus B4; type: functional, organism-based; how it was run: as §3
[15] = tested on: Coxsackievirus; assay: Inhibition concentration against coxsackie virus B5; type: functional, organism-based; how it was run: as §3
[16] = tested on: Coxsackievirus; assay: Inhibition concentration against coxsackie virus A16; type: functional, organism-based; how it was run: as §3
[17] = tested on: unidentified influenza virus; assay: Inhibition concentration against influenza A (WSN); type: functional, organism-based
How it was run: (§4)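 Plaque reduction assay on Vero cell monolayers. Virus was added at a dose giving about 50-100 plaques per monolayer in virus controls. Compound was diluted into the agar-medium overlay, tested up to 25 µM. Plates were incubated 96 h at 35 °C, stained with crystal violet, and plaques counted.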

[18] = tested on: Enterovirus; assay: Inhibition concentration against EV-71 (2231) genotype C; type: functional, organism-based; how it was run: as §3
[19] = tested on: Enterovirus; assay: Inhibition concentration against EV-71 (1743) genotype B; type: functional, organism-based; how it was run: as §3
[20] = tested on: unidentified influenza virus; assay: Inhibition concentration against influenza B […]; type: functional, organism-based; how it was run: as §4
[21] = tested on: Enterovirus; assay: Inhibition concentration against EV-71 (BrCR) genotype A; type: functional, organism-based; how it was run: as §3
[22] = tested on: Enterovirus; assay: Inhibition Concentration against enterovirus 68; type: functional, organism-based; how it was run: as §3
[23] = tested on: Coxsackievirus; assay: Inhibition concentration against coxsackie virus A24; type: functional, organism-based; how it was run: as §3
[24] = tested on: Human alphaherpesvirus 2; assay: Inhibition concentration against herpes simplex virus; type: functional, organism-based; how it was run: as §3
[25] = tested on: Coxsackievirus; assay: Inhibition concentration against coxsackie virus B2; type: functional, organism-based; how it was run: as §3
[26] = tested on: Enterovirus; assay: Inhibition concentration against EV-71 (2086) genotype C; type: functional, organism-based; how it was run: as §3
[27] = tested on: Coxsackievirus; assay: Inhibition concentration against coxsackie virus B3; type: functional, organism-based; how it was run: as §3
[28] = tested on: Enterovirus; assay: Inhibition concentration against human rhinovirus 14; type: functional, organism-based; how it was run: as §3
[29] = tested on: Enterovirus; assay: Inhibition concentration against echovirus 9; type: functional, organism-based; how it was run: as §3
[30] = tested on: Coxsackievirus; assay: Inhibition concentration against coxsackie virus A9; type: functional, organism-based; how it was run: as §3
[31] = W138 normal skin fibroblast cells
[32] = D551 normal skin fibroblast cells

For `COc1ccc(-c2ccc(OCCCCCN3CCN(c4ccncc4)C3=O)cc2)cc1`, the Selectivity index [1] was over 74, the CC50 [2] was over 25 µM and the CC50 [3, 31] was over 100 µM. It also gave a CC50 [4, 32] of over 100 µM, a Selectivity index [5] of over 294 and a Selectivity index [6] of over 294. The IC50 ([7]; Enterovirus A) was 0.34 µM.
With `O=C1N(CCCCCOc2ccc(Br)cc2)CCN1c1ccncc1` the Selectivity index [1] was over 50, the CC50 [3, 31] was 65 µM and the CC50 [4, 32] was 50 µM. It also gave a Selectivity index [5] of 130, a Selectivity index [6] of 100 and a CC50 [8] of over 25 µM. It also gave an IC50 ([7]; Enterovirus A) of 0.5 µM.
Compound `O=C1N(CCCCCOc2ccc(-c3ccc(Br)cc3)cc2)CCN1c1ccncc1` has a Selectivity index [1] of over 179, a CC50 [2] of over 25 µM and a CC50 [3, 31] of over 100 µM. The CC50 [4, 32] was over 100 µM, the Selectivity index [5] was over 714 and the Selectivity index [6] was over 714. The IC50 ([7]; Enterovirus A) was 0.14 µM.
`O=C1N(CCCCCCOc2cccc(Br)c2)CCN1c1ccncc1` gave a CC50 [2] of over 25 µM and an IC50 ([7]; Enterovirus A) of over 25 µM.
`O=C1N(CCCCCCOc2ccc(C(F)(F)F)cc2)CCN1c1ccncn1` gave a CC50 [2] of over 25 µM and an IC50 ([7]; Enterovirus A) of over 25 µM.
Work on `O=C1N(CCCCCCOc2ccc(-c3ccoc3)cc2)CCN1c1ccncc1` yielded a CC50 [2] of over 25 µM and an IC50 ([7]; Enterovirus A) of 0.58 µM.
With `O=C1N(CCCCCOc2ccc(Br)cc2)CCN1c1ccnc(Cl)c1` the CC50 [2] was over 25 µM and the IC50 ([7]; Enterovirus A) was over 25 µM.
Work on `O=C1N(CCCCCCOc2ccc(Br)cc2)CCN1c1ccncn1` yielded a CC50 [2] of over 25 µM and an IC50 ([7]; Enterovirus A) of over 25 µM.
Compound `CSc1ccc(OCCCCCCN2CCN(c3ccnc(Cl)c3)C2=O)cc1` has a CC50 [2] of over 25 µM and an IC50 ([7]; Enterovirus A) of over 25 µM.
Compound `O=C1N(CCCCCOc2ccc(-c3ccc(Cl)cc3)cc2)CCN1c1ccncc1` has a CC50 [2] of 6.25 µM, a CC50 [3, 31] of 32 µM and a CC50 [4] of 6 µM. For the same compound, the IC50 ([7]; Enterovirus A) was 0.06 µM.
With `O=C1N(CCCCCCOc2ccc(F)cc2)CCN1c1ccncc1` the CC50 [8] was over 25 µM and the IC50 ([7]; Enterovirus A) was 3.01 µM.
Work on `O=C1N(CCCCCCOc2cccc3ccccc23)CCN1c1ccncc1` yielded a CC50 [2] of 6.25 µM and an IC50 ([7]; Enterovirus A) of over 6.25 µM.
For `O=C1N(CCCCCOc2ccc(-c3ccc([N+](=O)[O-])cc3)cc2)CCN1c1ccncc1` [listing 1 of 2 here], the Selectivity index [1] was over 76, the Selectivity index [5] was > 169 and 212 and the Selectivity index [6] was > 169 and 200.
With `O=C1N(CCCCCCOc2c(Cl)cccc2Cl)CCN1c1ccncc1` the CC50 [2] was over 25 µM and the IC50 ([7]; Enterovirus A) was over 25 µM.
With `CSc1ccc(OCCCCCCN2CCN(c3ccncc3)C2=O)cc1` the CC50 [8] was over 25 µM and the IC50 ([7]; Enterovirus A) was 4.96 µM.
In the case of `O=C1N(CCCCCOc2ccc(Cl)cc2)CCN1c1cccnc1`, the CC50 [2] is reported as over 25 µM and the IC50 ([7]; Enterovirus A) is reported as 4.65 µM.
In the case of `CN(C)c1cccc(OCCCCCCN2CCN(c3ccncc3)C2=O)c1`, the CC50 [2] is reported as over 25 µM and the IC50 ([7]; Enterovirus A) is reported as over 25 µM.
`O=C1N(CCCCCCCOc2ccc(C(F)(F)F)cc2)CCN1c1ccncc1` showed a CC50 [2] of 6.25 µM and an IC50 ([7]; Enterovirus A) of 0.61 µM.
`O=C1N(CCCCCCOc2ccc(Br)cc2)CCN1c1ccncc1` showed an IC50 [9] of over 25 µM, a Selectivity index [1] of over 71 and a CC50 [2] of over 25 µM. The IC50 [10] was 5.88 µM, the IC50 [11] was over 25 µM and the IC50 [12] was 5.1 µM. It also gave an IC50 [13] of over 25 µM, an IC50 [14] of over 25 µM and an IC50 [15] of over 25 µM. It also gave a CC50 [3, 31] of 50 µM, an IC50 [16] of over 25 µM and an IC50 [17] of over 25 µM. The IC50 [18] was 1.15 µM, the CC50 [4, 32] was 46 µM and the IC50 [19] was 0.6 µM. It also gave an IC50 [20] of over 25 µM, a Selectivity index [5] of 161 and an IC50 [21] of 1.26 µM. It also gave an IC50 [22] of 2.13 µM, a Selectivity index [6] of 148 and an IC50 [23] of 0.55 µM. It also gave an IC50 [24] of over 25 µM, an IC50 [25] of over 25 µM and an IC50 [26] of 0.31 µM. It also gave an IC50 [27] of over 25 µM, an IC50 [28] of 11.6 µM and an IC50 ([7]; Enterovirus A) of 0.35 µM. It also gave an IC50 [29] of 2.82 µM and an IC50 [30] of 0.77 µM.
Compound `O=C1N(CCCCCCCOc2ccc(Cl)cc2)CCN1c1ccncc1` has a CC50 [2] of over 25 µM and an IC50 ([7]; Enterovirus A) of 0.66 µM.
Compound `O=C1N(CCCCCCOc2cccc3cccnc23)CCN1c1ccncc1` has a CC50 [2] of over 25 µM and an IC50 ([7]; Enterovirus A) of over 25 µM.
Work on `O=C1N(CCCCCOc2ccc(-c3ccc([N+](=O)[O-])cc3)cc2)CCN1c1ccncc1` [listing 2 of 2 here] yielded a CC50 [3] of 70 µM, a CC50 [4] of 66 µM and an IC50 [7] of 0.33 µM.
Work on `CC(C)(C)c1ccc(OCCCCCCN2CCN(c3cccnc3)C2=O)cc1` yielded a CC50 [2] of over 25 µM and an IC50 ([7]; Enterovirus A) of over 25 µM.
Compound `O=C1N(CCCCCCOc2ccc(F)cc2)CCN1c1cccnc1` has a CC50 [2] of over 25 µM and an IC50 ([7]; Enterovirus A) of 9.33 µM.
Compound `O=C1N(CCCCCCCOc2ccc(Br)cc2)CCN1c1ccncn1` has a CC50 [2] of over 25 µM and an IC50 ([7]; Enterovirus A) of over 25 µM.
Compound `COc1ccc(OCCCCCCN2CCN(c3ccncc3)C2=O)c(Cl)c1` has a CC50 [2] of over 25 µM and an IC50 ([7]; Enterovirus A) of over 25 µM.
